Assay results taken from ChEMBL document CHEMBL4152204, “Discovery of N-hydroxy-3-alkoxybenzamides as direct acid sphingomyelinase inhibitors using a ligand-based pharmacophore model” (Eur J Med Chem, 2018).
Active and inactive are the calls of the source. No cut-off for these calls is given here.

Key:
[1] = target: T1, Sphingomyelin phosphodiesterase 2 (Homo sapiens) (UniProt O60906); experiment: Inhibition of neutral sphingomyelinase (unknown origin) assessed as reduction in NBD-ceramide release at 100 uM by TLC based fluorescence assay
T1 sequence (whole entry): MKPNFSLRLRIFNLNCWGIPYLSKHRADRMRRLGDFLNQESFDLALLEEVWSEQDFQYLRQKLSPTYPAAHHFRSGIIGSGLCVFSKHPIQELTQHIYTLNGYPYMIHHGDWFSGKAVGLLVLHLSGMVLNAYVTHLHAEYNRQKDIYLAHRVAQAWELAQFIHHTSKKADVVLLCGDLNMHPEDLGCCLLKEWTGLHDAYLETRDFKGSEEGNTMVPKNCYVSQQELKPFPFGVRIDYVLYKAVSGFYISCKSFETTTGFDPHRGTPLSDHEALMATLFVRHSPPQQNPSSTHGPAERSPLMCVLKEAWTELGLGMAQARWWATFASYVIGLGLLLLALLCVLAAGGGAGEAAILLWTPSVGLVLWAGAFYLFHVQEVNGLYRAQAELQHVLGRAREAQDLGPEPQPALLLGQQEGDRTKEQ

NIH3T3 [2] = experiment: Cytoprotective activity against UV-induced apoptosis in mouse NIH/3T3 cells assessed as early apoptotic cells at 10 uM preincubated for 20 hrs followed by UV irradiation for 5 mins and measured after 24 hrs by flow cytometric analysis (reference value: 79.5%); format: functional
NIH3T3 [3] = experiment: Cytoprotective activity against UV-induced apoptosis in mouse NIH/3T3 cells assessed as necrotic cells at 60 uM preincubated for 20 hrs followed by UV irradiation for 5 mins and measured after 24 hrs by flow cytometric analysis (reference value: 1.5%); format: functional
NIH3T3 [4] = experiment: Cytoprotective activity against UV-induced apoptosis in mouse NIH/3T3 cells assessed as necrotic cells preincubated for 20 hrs followed by UV irradiation for 5 mins and measured after 24 hrs by flow cytometric analysis; format: functional, cell-based
Method in brief: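 NIH3T3 cells grown in DMEM plus 10% FBS at 37 °C and 5% CO₂, seeded in 6-well plates and left overnight. Inhibitor (0–60 µM, DMSO solvent) added for 20 h. Medium replaced, then UV at peak 315 nm, 0.29 mW/cm² for 5 min. Cells kept with inhibitor 24 h more before flow cytometry by quadrant regions. Untreated, unirradiated cells served as control. Three independent experiments.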

inhibition [1]: inactive
Structure (SMILES): CCCCCCCCCCOc1cc(C(=O)NO)ccc1OC
Activity (NIH3T3 [2]): 42.1%
Activity (NIH3T3 [3]): 0.6%
Activity (NIH3T3 [4]): Dose-dependent effect
